Laboratory results taken from PubChem BioAssay.
Activity calls are given as the source filed them.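 The calls were made as follows, unless noted: active = viability at or below 30% in both replicate assays; inconclusive = viability at or below 30% in just one of the two assays; inactive = the rest.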

What was measured:
[1] = Her2 expression decrease, cell viability multiplex – SKBR3 breast tumor cells, AlphaScreen, ATP viability, primary screen (AID 461;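 active = Her2 level under about 52% in both replicate screens, with viability over 70% of control, limit read from the data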;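 as to Her2 level: lower value means less Her2 protein in the cells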;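 as to viability: percent of carrier control wells set as 100% viability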); conditions: SKBR3 Her2 protein level, 18-24 h, measured here: SKBR3 viability, ATP luminescence, at 10 µM
[2] = molecular target: Receptor tyrosine-protein kinase erbB-2 (Homo sapiens) (UniProt P04626); experiment: as above; conditions: 18-24 h, at 10 µM, stronger effect = lower value
Receptor tyrosine-protein kinase erbB-2 (Homo sapiens), sequence (P04626 whole entry, looked up): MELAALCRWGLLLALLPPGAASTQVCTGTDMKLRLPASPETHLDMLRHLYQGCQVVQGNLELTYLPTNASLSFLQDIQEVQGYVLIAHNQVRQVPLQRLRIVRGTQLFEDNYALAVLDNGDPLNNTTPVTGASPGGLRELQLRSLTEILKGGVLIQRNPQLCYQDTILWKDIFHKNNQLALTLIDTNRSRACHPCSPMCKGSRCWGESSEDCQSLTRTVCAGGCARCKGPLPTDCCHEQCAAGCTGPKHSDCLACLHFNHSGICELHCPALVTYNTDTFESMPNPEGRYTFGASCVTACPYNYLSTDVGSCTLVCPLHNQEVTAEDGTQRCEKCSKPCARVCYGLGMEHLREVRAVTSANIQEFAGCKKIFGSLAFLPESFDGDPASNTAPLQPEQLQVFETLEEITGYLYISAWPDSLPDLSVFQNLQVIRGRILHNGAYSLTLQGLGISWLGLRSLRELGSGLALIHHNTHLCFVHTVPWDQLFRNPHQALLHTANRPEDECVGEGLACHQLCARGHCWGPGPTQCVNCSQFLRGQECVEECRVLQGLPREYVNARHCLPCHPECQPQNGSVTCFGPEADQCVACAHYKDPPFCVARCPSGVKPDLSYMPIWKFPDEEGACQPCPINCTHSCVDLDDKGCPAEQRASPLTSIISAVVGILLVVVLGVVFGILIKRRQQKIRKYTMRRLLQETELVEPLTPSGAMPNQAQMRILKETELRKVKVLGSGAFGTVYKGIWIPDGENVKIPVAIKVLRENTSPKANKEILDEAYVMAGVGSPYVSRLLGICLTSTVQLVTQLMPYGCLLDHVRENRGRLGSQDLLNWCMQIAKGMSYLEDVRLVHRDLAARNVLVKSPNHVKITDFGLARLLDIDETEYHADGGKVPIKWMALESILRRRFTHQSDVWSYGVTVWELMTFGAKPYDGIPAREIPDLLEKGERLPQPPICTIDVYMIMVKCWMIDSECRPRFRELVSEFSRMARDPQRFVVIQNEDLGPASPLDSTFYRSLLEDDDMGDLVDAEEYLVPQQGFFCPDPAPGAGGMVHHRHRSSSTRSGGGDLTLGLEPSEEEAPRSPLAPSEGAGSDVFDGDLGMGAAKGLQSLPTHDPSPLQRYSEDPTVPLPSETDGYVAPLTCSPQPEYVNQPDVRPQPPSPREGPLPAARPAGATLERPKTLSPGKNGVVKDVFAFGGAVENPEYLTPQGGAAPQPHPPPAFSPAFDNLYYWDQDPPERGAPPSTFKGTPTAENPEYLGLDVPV

[3] = reduced viability of SK-BR-3 breast cancer cells – cell-based, 24 h, human, pilot screen (AID 572;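 active = viability at or below 10% of carrier control in both of two separate runs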;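 also: compound exposure lasted between 18 and 24 h rather than exactly 24 h; 100% = carrier-treated control wells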); conditions: SK-BR-3 viability, CellTiter-Glo luminescence, at 10 µM, stronger effect = lower value
[4] = HUVEC growth inhibition – cell-based, human, primary screen (AID 575); conditions: HUVEC proliferation, CellTiter-Glo luminescence, 72 h; at 10 µM; stronger effect = lower value;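 also: 100% = median of untreated cell wells with 0.1% DMSO on each plate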
Method in brief: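 Material: primary human umbilical vein endothelial cells / Schedule: 72 h exposure, 37 °C, 5% CO2, 30 min RT equilibration / Signal: ATP-based CellTiter-Glo luminescent read / Read-out basis: percent of median DMSO-control luminescence / Control set: 32 DMSO-only cell-control wells (high), 32 MePR drug-control wells (low) per plate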

[5] = H69AR cell proliferation blockers – human, duplicate replicates, primary screen (AID 580;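 active = viability at or under a set limit in both replicates, limit being median viability minus 3 SD, cut at about 48% in these data, passing the limit was not always enough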;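 also: 100% = mean luminescence of untreated wells and 0% = no signal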); conditions: H69AR lung tumor cells viability, ATP luminescence, 72 h; at 10 µM; stronger effect = lower value
[6] = MRP1 drug-resistance reversers in H69AR cells – cell-based, doxorubicin co-treatment, pilot screen (AID 601;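 active = viability loss from added drug above about 55%, and viability with drug at most 40%, in both replicates, limit read from the data, passing the limit was not always enough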); conditions: CellTiter-Glo, 72 h, at 10 µM; for differential viability (reversal): stronger effect = higher value
[7] = yeast transport mutant growth inhibition pilot in 384-well plates, post-Golgi transport modulator project (AID 636; in the data active = inhibition above about 31%); conditions: absorbance 615 nm, about 18 h, stronger effect = higher value
[8] = growth suppression of yeast trafficking mutant, preliminary HTS, modulators of trafficking downstream of Golgi apparatus project, 1536-format plate, OD 615 nm (AID 637; in the data active = inhibition above about 30%); conditions: yeast transport mutant growth, absorbance 615 nm, 18 h; stronger effect = higher value
[9] = H69AR cells + 2 uM doxorubicin, measured here: viability with 2 uM doxorubicin, stronger effect = lower value
[10] = H69AR cells, compound alone cytotoxicity

Row | Structure (SMILES) | viability [1] | Her2 level [2] | viability [3] | viability [4] | viability [5] | differential viability (reversal) ([6]; H69AR cells + 2 uM doxorubicin) | viability [6, 9] | viability [6, 10] | inhibition [7] | inhibition [8]
1 | Cc1ccccc1-c1nc(CS(=O)(=O)CC(=O)NCc2ccc3c(c2)OCO3)c(C)o1 | 99% | 89% (inactive) | 99% (inactive) | 87.3% (inactive) | 87.8% (inactive) | 2.28% (inactive) | 85.5% | 87.8% | -4.53% (inactive) | 3.61% (inactive)
2 | O=C(c1ccco1)N1CCN(S(=O)(=O)c2ccc3c(c2)CCN3C(=O)C2CCC2)CC1 | 81.5% | 130% (inactive) | 81.5% (inactive) | 101% (inactive) | 95.6% (inactive) | 11.7% (inactive) | 83.9% | 95.6% | -1.71% (inactive) | -6.5% (inactive)
3 | CN(c1ccccc1)S(=O)(=O)c1ccc(C(=O)OCC(=O)NCc2ccco2)cc1 | 95.5% | 112% (inactive) | 95.5% (inactive) | 88.5% (inactive) | 74.4% (inactive) | -10.4% (inactive) | 84.8% | 74.4% | 2.03% (inactive) | 16.4% (inactive)
4 | CCc1nc2scc(-c3ccccc3)c2c(=O)n1N | 136% | 119% (inactive) | 136% (inactive) | 84% (inactive) | 88.4% (inactive) | -8.11% (inactive) | 96.5% | 88.4% | -1.33% (inactive) | -3.97% (inactive)
5 | O=S(=O)(NCC1CCCO1)c1cc(Cl)ccc1Br (stereo not given) | 87.5% | 121% (inactive) | 87.5% (inactive) | 109% (inactive) | 96.5% (inactive) | 2.42% (inactive) | 94.1% | 96.5% | 3.25% (inactive) | 4% (inactive)
6 | CCN(CC)S(=O)(=O)c1cccc(-c2nnc(SCC(N)=O)n2CCc2ccccc2)c1 | 102% | 108% (inactive) | 102% (inactive) | 91% (inactive) | 74.7% (inactive) | -9.28% (inactive) | 84% | 74.7% | -2.21% (inactive) | -6.35% (inactive)
7 | COc1cccc(-n2ccnc2SCC(=O)N2CCc3ccccc32)c1 | 94.5% | 102% (inactive) | 94.5% (inactive) | 109% (inactive) | 102% (inactive) | -5.1% (inactive) | 107% | 102% | 0.93% (inactive) | -3.06% (inactive)
8 | O=C(OCC(=O)N1CCC(Cc2ccccc2)CC1)c1ccc[nH]c1=O | 80.5% | 102% (inactive) | 80.5% (inactive) | 117% (inactive) | 92.6% (inactive) | 2.25% (inactive) | 90.4% | 92.6% | 0.13% (inactive) | -12.3% (inactive)
9 | Cc1oc2c(CN3CCCC3)c(O)ccc2c(=O)c1-c1ccccc1 | 88.5% | 82% (inactive) | 88.5% (inactive) | 80.1% (inactive) | 89% (inactive) | 2.93% (inactive) | 86% | 89% | -4.34% (inactive) | 0.48% (inactive)
10 | O=S(=O)(NCc1cn2ccsc2n1)c1ccc2c(c1)OCCO2 | 117% | 102% (inactive) | 117% (inactive) | 96.4% (inactive) | 105% (inactive) | 9.79% (inactive) | 95.5% | 105% | -7.07% (inactive) | -2.26% (inactive)
11 | CC1(C)CC(=O)C(C=Nc2ccc3c(c2)OCO3)=C(O)C1 | 114% | 113% (inactive) | 114% (inactive) | 79.2% (inactive) | 75.5% (inactive) | -27.7% (inactive) | 103% | 75.5% | 0% (inactive) | -4.33% (inactive)
12 | Cc1ccc2c(CNCc3ccco3)cc(=O)oc2c1 | 117% | 94.5% (inactive) | 117% (inactive) | 84.1% (inactive) | 93.5% (inactive) | 11.5% (inactive) | 81.9% | 93.5% | -1.07% (inactive) | -4.03% (inactive)
13 | O=C(CSc1ccc(Cl)cc1)OCc1nnc(-c2ccccc2)o1 | 98% | 99% (inactive) | 98% (inactive) | 106% (inactive) | 109% (inactive) | 29.6% (inactive) | 79.5% | 109% | 0.53% (inactive) | -0.91% (inactive)
14 | N#Cc1nc(-c2ccco2)oc1NCCc1ccccc1 | 92.5% | 98.5% (inactive) | 92.5% (inactive) | 90.6% (inactive) | 97.4% (inactive) | 14.8% (inactive) | 82.6% | 97.4% | -5.58% (inactive) | -10.5% (inactive)
15 | Cn1c(=O)oc2cc(S(=O)(=O)N3CCC(C(=O)Nc4ccc(OC(F)(F)F)cc4)CC3)ccc21 | 137% | 98.5% (inactive) | 137% (inactive) | 91.4% (inactive) | 33% (active) | -4.57% (inactive) | 37.5% | 33% | -5.92% (inactive) | 0.18% (inactive)
16 | Cc1cc(C(=O)N2CCN(c3ncccn3)CC2)cs1 | 90% | 94.5% (inactive) | 90% (inactive) | 104% (inactive) | 102% (inactive) | 11.2% (inactive) | 90.8% | 102% | -5.87% (inactive) | -1.15% (inactive)
17 | CC(C)(C)c1cc(C(=O)O)nn1-c1ccccc1 | 112% | 92% (inactive) | 112% (inactive) | 98.1% (inactive) | 92.2% (inactive) | 5.08% (inactive) | 87.1% | 92.2% | -4.47% (inactive) | -2.54% (inactive)
18 | CC(=O)N1CCC2(CC1)CC(=O)c1cc(OCC(=O)NCc3ccco3)ccc1O2 | 106% | 112% (inactive) | 106% (inactive) | 106% (inactive) | 83.5% (inactive) | -4.33% (inactive) | 87.9% | 83.5% | 0.92% (inactive) | -3.17% (inactive)
19 | O=C(O)CCNc1nc(-c2ccccc2)nc2ccccc12 | 87% | 102% (inactive) | 87% (inactive) | 96.3% (inactive) | 91.1% (inactive) | -2.72% (inactive) | 93.8% | 91.1% | -0.13% (inactive) | -1.11% (inactive)
20 | COc1ccccc1Nc1nc(N)nc(CN2CCN(c3ccccc3F)CC2)n1 | 96% | 120% (inactive) | 96% (inactive) | 98.9% (inactive) | 81.3% (inactive) | -8.69% (inactive) | 90% | 81.3% | 1.71% (inactive) | 11.5% (inactive)
21 | O=c1c2c(nc3nc(CCc4ccccc4)[nH]n13)CCC2 | 112% | 92% (inactive) | 112% (inactive) | 86.6% (inactive) | 91% (inactive) | 14% (inactive) | 77% | 91% | -6% (inactive) | 0.16% (inactive)
22 | Cc1noc(C)c1S(=O)(=O)NCCN1CCN(c2ccccc2)CC1 | 96% | 98.5% (inactive) | 96% (inactive) | 96.4% (inactive) | 96.1% (inactive) | 3.43% (inactive) | 92.7% | 96.1% | -0.79% (inactive) | -0.79% (inactive)
23 | c1cnc2c(SCc3ccc(-c4nnco4)cc3)cccc2c1 | 98.5% | 101% (inactive) | 98.5% (inactive) | 80.7% (inactive) | 97.2% (inactive) | 12.1% (inactive) | 85.2% | 97.2% | -2.03% (inactive) | -12.4% (inactive)
24 | O=C(C1CCC1)N1CCc2cc(S(=O)(=O)Nc3ccc4c(c3)OCO4)ccc21 | 85.5% | 76% (inactive) | 85.5% (inactive) | 70.1% (inactive) | 91.6% (inactive) | 17.8% (inactive) | 73.8% | 91.6% | -6.27% (inactive) | -5.08% (inactive)
25 | O=c1cc(NCc2ccccc2)nc2n1CCCS2 | 103% | 98% (inactive) | 103% (inactive) | 104% (inactive) | 92.1% (inactive) | 0.29% (inactive) | 91.8% | 92.1% | -3.68% (inactive) | -5.71% (inactive)
26 | C/C=C(\C)c1nnc(NC(=O)C(C)C)s1 | 92.5% | 82.5% (inactive) | 92.5% (inactive) | 101% (inactive) | 98.7% (inactive) | 9.51% (inactive) | 89.2% | 98.7% | -4.05% (inactive) | 2.79% (inactive)
27 | N#Cc1nc(COc2ccccc2)oc1NCCCn1ccnc1 | 104% | 103% (inactive) | 104% (inactive) | 96.5% (inactive) | 112% (inactive) | 5.22% (inactive) | 107% | 112% | -0.39% (inactive) | 5.56% (inactive)
28 | COCCn1nnnc1CN(CCCN1CCOCC1)Cc1cc2c(C)ccc(C)c2[nH]c1=O | 85% | 124% (inactive) | 85% (inactive) | 98.5% (inactive) | 68.7% (inactive) | -5.44% (inactive) | 74.1% | 68.7% | 4.55% (inactive) | -7.33% (inactive)
29 | COc1ccccc1N1CCN(CCCNC(=O)Nc2ccccc2)CC1 | 129% | 83.5% (inactive) | 129% (inactive) | 84.5% (inactive) | 90.3% (inactive) | -1.53% (inactive) | 91.8% | 90.3% | -2.76% (inactive) | -0.48% (inactive)
